For 26 molecules, IC50 and inhibition results are on record in ChEMBL document CHEMBL1811899, “Synthesis and evaluation of novel 2-butyl-4-chloro-1-methylimidazole embedded chalcones and pyrazoles as angiotensin converting enzyme (ACE) inhibitors” (Bioorg Med Chem, 2011).

Calls of active or inactive are those of the source. The rule behind the calls is not given here.

The first experiment concerns the target T1, Angiotensin-converting enzyme (Oryctolagus cuniculus, UniProt P12822).
T1 sequence (P12822 whole entry): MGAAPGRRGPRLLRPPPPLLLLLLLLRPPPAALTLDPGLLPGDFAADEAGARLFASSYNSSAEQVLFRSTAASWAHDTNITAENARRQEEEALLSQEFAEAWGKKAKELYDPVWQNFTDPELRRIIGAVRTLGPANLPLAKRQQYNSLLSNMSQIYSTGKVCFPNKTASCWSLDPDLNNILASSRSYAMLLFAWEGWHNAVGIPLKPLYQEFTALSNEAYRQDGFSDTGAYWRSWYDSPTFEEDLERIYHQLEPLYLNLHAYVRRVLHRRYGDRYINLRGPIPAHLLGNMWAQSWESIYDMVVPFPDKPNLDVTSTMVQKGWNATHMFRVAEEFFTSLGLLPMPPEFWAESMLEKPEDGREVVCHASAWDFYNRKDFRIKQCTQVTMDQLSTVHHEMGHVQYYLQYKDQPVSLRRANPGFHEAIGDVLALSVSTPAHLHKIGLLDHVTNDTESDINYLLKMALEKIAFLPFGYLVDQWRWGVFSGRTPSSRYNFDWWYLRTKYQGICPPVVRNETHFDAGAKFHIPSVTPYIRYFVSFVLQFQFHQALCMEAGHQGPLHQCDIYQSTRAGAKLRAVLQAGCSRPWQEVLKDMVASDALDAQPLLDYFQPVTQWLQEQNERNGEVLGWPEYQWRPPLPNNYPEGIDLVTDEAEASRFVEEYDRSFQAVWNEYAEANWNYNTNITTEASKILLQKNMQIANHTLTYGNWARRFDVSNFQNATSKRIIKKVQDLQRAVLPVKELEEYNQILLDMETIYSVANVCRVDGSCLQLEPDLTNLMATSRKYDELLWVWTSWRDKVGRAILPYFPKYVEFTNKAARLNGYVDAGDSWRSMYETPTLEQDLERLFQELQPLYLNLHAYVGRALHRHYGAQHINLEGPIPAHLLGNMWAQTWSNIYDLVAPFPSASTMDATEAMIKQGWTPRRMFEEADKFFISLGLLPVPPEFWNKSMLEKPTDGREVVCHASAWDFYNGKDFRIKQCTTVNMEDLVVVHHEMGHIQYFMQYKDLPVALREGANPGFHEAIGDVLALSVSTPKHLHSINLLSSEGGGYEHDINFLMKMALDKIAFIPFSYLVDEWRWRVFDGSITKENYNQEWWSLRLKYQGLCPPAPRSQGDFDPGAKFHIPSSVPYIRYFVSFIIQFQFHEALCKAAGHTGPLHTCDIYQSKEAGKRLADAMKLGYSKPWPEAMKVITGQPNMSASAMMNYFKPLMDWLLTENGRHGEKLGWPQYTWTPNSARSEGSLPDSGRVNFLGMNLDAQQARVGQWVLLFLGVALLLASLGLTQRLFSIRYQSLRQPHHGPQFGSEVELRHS
Put plainly: (§1) Inhibition of rabbit lung ACE assessed as reduction in hippuryl-histidyl-leucine substrate by colorimetric assay. Put shortly:
(§2)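 ACE came from a rabbit lung homogenate in 0.05 M sodium borate, pH 8.2, 0.3 M NaCl, 0.5% Triton X-100 at 4 °C, centrifuged. Enzyme was preincubated with compound for 10 min at 37 °C, then run for 30 min at 37 °C with 5 mM HHL stock in borate/NaCl buffer. Hippuric acid was derivatised with pyridine and benzenesulfonyl chloride and read at 410 nm. IC50 was taken from % inhibition versus concentration curves; means of three experiments.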
As for `CCCCc1nc(Cl)c(C2CC(c3ccc(Cl)s3)=NN2C(C)=O)n1C` (stereo not given), the IC50 (usually the concentration needed to halve the response being measured) stood at 1800 µM.
For `CCCCc1nc(Cl)c(C2CC(c3ccc(OC)cc3)=NN2C(C)=O)n1C` (stereo not given), the IC50 stood at 2330 µM.
Turning to `CCCCc1nc(Cl)c(C2CC(c3ccco3)=NN2C(C)=O)n1C` (stereo not given), the IC50 was determined as 2350 µM.
For `CCCCc1nc(Cl)c(C2CC(c3ccc([N+](=O)[O-])cc3)=NN2C(C)=O)n1C` (stereo not given), the half-inhibitory concentration (IC50) stood at 2220 µM.
Turning to `O=c1cc(-c2ccc(O)cc2)oc2cc(O)cc(O)c12` [APIGENIN], the IC50 was 280 µM.
Regarding `CCCCc1nc(Cl)c(/C=C/C(=O)c2ccc3sc4ccccc4c3c2)n1C`, the IC50 stood at 2.68 µM.
`O=C(/C=C/c1ccc(O)c(O)c1)c1ccc(O)cc1O` [BUTEIN]: the IC50 is 730 µM.
Consider `CCCCc1nc(Cl)c(/C=C/C(=O)c2ccc(Cl)s2)n1C`, for which the IC50 came to 3.6 µM.
Still for that read-out and setting: the same measure for `CCCCc1nc(Cl)c(C2CC(c3cc(OC)c(OC)c(OC)c3)=NN2C(C)=O)n1C` (stereo not given): 2120 µM.
With `CCCCc1nc(Cl)c(/C=C/C(=O)c2ccc[nH]2)n1C`, the IC50 was determined as 2.24 µM.
On to `CCCCc1nc(Cl)c(C2CC(c3ccc4sc5ccccc5c4c3)=NN2C(C)=O)n1C` (stereo not given), for which the IC50 is 2010 µM.

A further experiment deals with T2, Angiotensin-converting enzyme (Oryctolagus cuniculus) (UniProt P12822).
T2 sequence (whole entry): T1 sequence (P12822 whole entry)
The description is as §1. The method, boiled down:
as §2
For the molecule `CCCCc1nc(Cl)c(/C=C/C(=O)c2ccc3sc4ccccc4c3c2)n1C`, the inhibition entry is “Dose-dependent effect”.
For `CCCCc1nc(Cl)c(/C=C/C(=O)c2ccc(Cl)s2)n1C`, the inhibition entry is “Dose-dependent effect”.
Regarding `CCCCc1nc(Cl)c(/C=C/C(=O)c2ccc[nH]2)n1C`, the inhibition entry is “Dose-dependent effect”.

The next experiment concerns the target T2, Angiotensin-converting enzyme (Oryctolagus cuniculus). The experiment in a line: Inhibition of rabbit lung ACE assessed as reduction in hippuryl-histidyl-leucine substrate at 3 uM by colorimetric assay. Put shortly:
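Rabbit lung homogenised (1 g in 10 mL of 0.05 M sodium borate, pH 8.2, with 0.3 M NaCl and 0.5% Triton X-100, 4 °C) and centrifuged to give the ACE source. Enzyme and test solution preincubated 10 min at 37 °C. The reaction was started with borate/NaCl buffer plus 5 mM HHL stock and run 30 min at 37 °C. Released hippuric acid was reacted with pyridine and benzenesulfonyl chloride, and the yellow product read at 410 nm. Inhibition% = 100 − (T/C)×100.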
With `CCCCc1nc(Cl)c(/C=C/C(=O)c2ccc(OC)cc2)n1C`, the inhibition result is “Active”.
Turning to `CCCCc1nc(Cl)c(/C=C/C(=O)c2ccc3c(c2)c2ccccc2n3C)n1C`, the inhibition result was “Active”.
With `CCCCc1nc(Cl)c(/C=C/C(=O)c2ccc(C)cc2)n1C`, the inhibition result was “Active”.
The same measure, in the same setting: the same measure for `CCCCc1nc(Cl)c(/C=C/C(=O)c2ccc([N+](=O)[O-])cc2)n1C`: “Active”; for `CCCCc1nc(Cl)c(/C=C/C(=O)c2ccc3ccccc3c2)n1C`: “Active”; for `CCCCc1nc(Cl)c(/C=C/C(=O)c2cccs2)n1C`: “Active”.
With `CCCCc1nc(Cl)c(/C=C/C(=O)c2ccc3oc4ccccc4c3c2)n1C`, the inhibition result was “Active”.
Consider `CCCCc1nc(Cl)c(C2CC(c3cccc4ccccc34)=NN2C(C)=O)n1C` (stereo not given), for which the inhibition entry is “inactive”.
Still for that read-out and setting: as for `CCCCc1nc(Cl)c(/C=C/C(=O)c2ccc(Cl)s2)n1C`, the entry is “Active”; as for `CCCCc1nc(Cl)c(/C=C/C(=O)c2cccnc2)n1C`, “Active”.
Same read-out and setting: as for `CCCCc1nc(Cl)c(/C=C/C(=O)c2cccc(Br)n2)n1C`, the entry is “Active”; as for `CCCCc1nc(Cl)c(/C=C/C(=O)c2cc(OC)c(OC)c(OC)c2)n1C`, “Active”; as for `CCCCc1nc(Cl)c(/C=C/C(=O)c2ccco2)n1C`, “Active”.
Still for that read-out and setting: the same measure for `CCCCc1nc(Cl)c(/C=C/C(=O)c2ccc(Br)s2)n1C`: “Active”.
`CCCCc1nc(Cl)c(/C=C/C(=O)c2cccc3ccccc23)n1C`: the inhibition entry is “Active”.
Take `CCCCc1nc(Cl)c(/C=C/C(=O)c2ccccc2)n1C`: the inhibition entry was “Active”.
